From PubChem
An excerpt weighted towards active compounds, which were near 9.6% of everything screened.
L major viab: Leishmania major promastigote growth inhibition, primary screen; inhibition, % at 10 µM; Leishmania major promastigotes, resazurin fluorescence viability; actives 9% (n = 200,000); in the data active means inhibition above about 50%;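 further: promastigotes grown with compound for 44 hours at 28 °C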
bCat KO growth: primary screen for growth suppressors in beta-catenin knockout HCT116 cells (colon tumor, human); HCT116 beta-catenin knockout viability, CellTiter-Glo, 60 h; hits give low values; viability, % at 10 µM; actives 1.5% (n = 140,000); AID 818, 2007;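 active means viability at or under a set limit, the compound median less 4 SD, cut at about 6% in these data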;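 further: 0% = Hyamine 1622 control at 20 µM and 100% = untreated cell control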
PTEN del growth: growth suppression of PTEN-null HCT116, primary screen, cell-based, CellTiter-Glo; HCT116 PTEN-null viability, 60 h; hits give low values; viability, % at 10 µM; actives 1.2% (n = 140,000); AID 827, 2007;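 active means viability at or below a set limit, 4 SD under the median of all tested compounds, cut at about 3.7% in these data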;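 further: PTEN knockout HCT116 line with beta catenin targeted HCT116 as companion control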
PMI act: activators of human PMI, primary screen, biochemical, fluorescence intensity, near-Km mannose 6-phosphate; Mannose-6-phosphate isomerase (Homo sapiens), P34949; purified human PMI, coupled resazurin fluorescence, 20 min; hits give high values; 1 = vehicle control, 0 substrate-free wells; activation factor at 20 µM; actives 0.005% (n = 190,000); AID 1214, 2008;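 active means activation factor of 2 or more at 20 µM, relative to plate controls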
Target sequence (P34949 whole entry, looked up): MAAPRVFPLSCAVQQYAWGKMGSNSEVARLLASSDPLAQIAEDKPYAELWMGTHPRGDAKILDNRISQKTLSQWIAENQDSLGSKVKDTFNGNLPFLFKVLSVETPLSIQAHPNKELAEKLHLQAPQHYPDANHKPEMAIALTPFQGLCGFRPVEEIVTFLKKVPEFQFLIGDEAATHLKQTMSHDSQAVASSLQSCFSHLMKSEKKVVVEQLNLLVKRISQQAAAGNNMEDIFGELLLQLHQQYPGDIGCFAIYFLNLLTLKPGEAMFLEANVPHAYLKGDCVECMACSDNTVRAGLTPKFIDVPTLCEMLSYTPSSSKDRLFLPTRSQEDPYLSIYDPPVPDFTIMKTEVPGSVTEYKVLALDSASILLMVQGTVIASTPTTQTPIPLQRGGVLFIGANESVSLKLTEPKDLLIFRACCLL
PMI act satM6P: human PMI activators, high substrate, primary screen, biochemical, fluorescence intensity, near-saturating mannose 6-phosphate. coupled PMI enzyme assay, resazurin fluorescence, 20 min; hits give high values; 1 = untreated enzyme, 0 = substrate-free blank. activation factor at 20 µM. actives 0.34% (n = 190,000);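 active means activation factor of 2 or more at 20 µM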
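Test system: human PMI in coupled enzyme assay; Input: PMI at 15 ng/mL final; Medium: HEPES buffer, pH 7.4; Schedule: 20 min incubation at room temperature; Technique: resorufin fluorescence at Ex 544/Em 590 nm; Compound: 20 µM single dose; Probe or stimulus: Near-saturating mannose-6-phosphate, 1.0 mM.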
The depositor's hits bear a star; . = not tested or not shown.

SMILES	L major viab	bCat KO growth	PTEN del growth	PMI act	PMI act satM6P
O=C(Nc1ccccc1)c1ccc(NC2CCCCC2)c(S(=O)(=O)N2CCOCC2)c1	61.1*	73.6	83.6	0.8	0.6
COc1ccc(Nc2ccnc(Nc3ccc(OC)cc3)n2)cc1	100.4*	14.8	12.9	0.9	0.9
CCOC(=O)CC1COCCN1Cc1cn(C)nc1-c1ccccc1F (stereo not given)	-4.5	.	.	1.1	1
Fc1ccccc1OCCCCCCN1CCCC1	98.0*	46.9	58.4	0.9	0.9
COc1ccc(NC(=O)c2ccc3c(=O)n(-c4ccc(OC)cc4OC)c(=S)[nH]c3c2)c(OC)c1	69.3*	.	.	0.9	0.9
O=S(=O)(c1ccc(Cl)cc1)N1CCCC(C(F)(F)F)C1 (stereo not given)	-3.3	.	.	0.9	0.9
Nc1nc(Cl)cc(Sc2ccc3ccccc3c2)n1	-0.2	36.8	33.0	0.9	1
Cc1ccc(SCCCCN2CCNCC2)cc1	99.8*	83.8	82.9	1.1	1.1
O=C(NCc1nc2ccccc2[nH]1)C1=C[C@@H](c2csc3ccccc23)C[C@@H](OCc2ccc(CO)cc2)O1	95.5*	.	.	0.9	0.9
COc1ccc(NC(=O)C2CCN(S(=O)(=O)c3ccc(Br)s3)CC2)cc1OC	-1.8	92.1	97.5	1	1
O=C(/C=C/c1ccc(Cl)c([N+](=O)[O-])c1)Nc1ccc(N2CCCC2)cc1	66.8*	63.2	44.5	1	0.9
COc1cccc(NC(=S)N/N=C2\CC3CCC2(C)C3(C)C)c1 (stereo not given)	88.7*	.	.	0.9	1
COc1ccc(-n2nc([N+](=O)[O-])c(=NCc3cccnc3)n2O)cc1	82.1*	95.5	92.0	0.9	0.9
Cc1ccccc1NC(=O)CNC(=O)c1ccc(C(F)(F)F)cc1	62.1*	91.7	95.6	0.9	0.9
O=C1C(=O)N(CC2CCCO2)C(c2ccco2)/C1=C(/O)c1ccc(F)cc1 (stereo not given)	-1.0	.	.	1.1	1
Cn1cc(C(=O)c2ccc(F)cc2)cc1-c1nc2ccccc2n1C	71.0*	73.7	80.0	0.8	0.8
Cc1noc(C)c1COC(=O)c1cc(F)c(F)cc1Cl	-11.1	94.4	101.7	1	1
CC(C)CC(=O)/C=C/n1c(=S)oc2ccccc21	9.3	3.8*	2.4*	1	1.1
Cc1sc2nc(-c3ccccc3)[nH]c(=O)c2c1-c1ccccc1	-0.8	93.1	93.6	1	0.9
O=C(c1ccc(Cl)cc1)c1oc2ccccc2c1CS(=O)(=O)c1ccccc1	4.5	72.7	63.8	1.1	1
CCCCOC(=O)/C=C/c1c(C)[nH]c(=O)[nH]c1=O	52.5*	86.3	85.2	1.1	1.1
CC(/C=C/c1ccccc1)=N\NC(=O)Cn1nc(C)cc1C	-3.9	93.8	91.5	1.1	1.1
Cc1cc(C(C)(C)C)ccc1OCCOCCN1CCCC1	95.8*	53.1	59.5	1	0.9
Cc1c(C(=O)O)[nH]c2ccc([N+](=O)[O-])cc12	-3.6	.	.	1.3	1.1
Cc1ccc2cccc(NC3OC(=O)c4ccccc43)c2n1 (stereo not given)	-1.8	81.1	84.9	0.8	0.4
SMILES	L major viab	bCat KO growth	PTEN del growth	PMI act	PMI act satM6P
O=C1CC(N2CCSCC2)C(=O)N1c1cccc(Cl)c1 (stereo not given)	-4.4	.	.	1.1	1.1
CC1(CCc2ccc3c(c2)OCO3)NC(=O)c2ccccc2N1 (stereo not given)	99.9*	89.3	95.0	1.1	1.1
Cc1ccc(S(=O)(=O)Nc2ccccc2CNc2ncc(Br)cc2Br)cc1	100.0*	81.8	81.0	0.9	0.9
CC(C)Sc1nc2sc3c(c2c2nnc(SCC(=O)NCc4ccco4)n12)CCCC3	3.9	103.9	105.0	1	1.1
CCN(CCNC(=O)C1CCN(Cc2nc(-c3ccc(Cl)cc3)oc2C)CC1)c1ccccc1	37.7	1.1*	1.6*	0.8	0.9
Cc1nn(CC(=O)NCCCc2ccccc2)c(C)c1[N+](=O)[O-]	-12.0	.	.	1	0.9
COC(=O)c1nn(-c2nc(-c3cccc(OC)c3)cc(C(F)(F)F)n2)cc1[N+](=O)[O-]	90.0*	.	.	1.1	1.1
